In brackets after ≈: the same amount, converted by molar mass. Activity calls are given as the source filed them. The calls are words filed in the database; no cut-off is given here.
Legend:
Candida albicans [1] = experiment: Antifungal activity against Candida albicans ATCC 10231 assessed as growth inhibition at pH 5.6 incubated for 20 hrs in absence of 10% beef serum; format: functional; conditions: for MIC: ATCC 10231, 20 h, read-out: MIC100
Procedure, shortened: (§1)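 Agar dilution in Sabouraud dextrose agar at pH 5.6 or 7.0, with or without 10% beef serum. C. albicans and M. mucedo were incubated 20 h at 37°; A. niger and T. mentagrophytes 5 days at 28°. The value is the minimal µg/ml giving 100% inhibition. Steps were 1 µg/ml up to 10, 2 up to 20, then 10 up to 100 µg/ml maximum.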

Candida albicans [2] = experiment: Antifungal activity against Candida albicans ATCC 10231 assessed as growth inhibition at pH 7 incubated for 20 hrs in absence of 10% beef serum; format: functional; conditions: for MIC: ATCC 10231, 20 h, read-out: MIC100; procedure, shortened: as §1
Aspergillus niger [3] = experiment: Antifungal activity against Aspergillus niger ATCC 1004 assessed as growth inhibition at pH 7 incubated for 5 days in absence of 10% beef serum; format: functional; conditions: for MIC: ATCC 1004, 120 h, read-out: MIC100; procedure, shortened: as §1
Aspergillus niger [4] = experiment: Antifungal activity against Aspergillus niger ATCC 1004 assessed as growth inhibition at pH 7 incubated for 5 days in presence of 10% beef serum; format: functional; conditions: for MIC: ATCC 1004, 120 h, read-out: MIC100; procedure, shortened: as §1
Aspergillus niger [5] = experiment: Antifungal activity against Aspergillus niger ATCC 1004 assessed as growth inhibition at pH 5.6 incubated for 5 days in presence of 10% beef serum; format: functional; conditions: for MIC: ATCC 1004, 120 h, read-out: MIC100; procedure, shortened: as §1
Mucor mucedo [6] = experiment: Antifungal activity against Mucor mucedo ATCC 7941 assessed as growth inhibition at pH 5.6 incubated for 20 hrs in absence of 10% beef serum; format: functional; conditions: for MIC: ATCC 7941, 20 h, read-out: MIC100; procedure, shortened: as §1
[7] = tested on: Trichophyton mentagrophytes; experiment: Antifungal activity against Trichophyton mentagrophytes ATCC 9129 assessed as growth inhibition at pH 5.6 incubated for 5 days in absence of 10% beef serum; format: functional; conditions: for MIC: ATCC 9129, 120 h, read-out: MIC100; procedure, shortened: as §1
Candida albicans [8] = experiment: Antifungal activity against Candida albicans ATCC 10231 assessed as growth inhibition at pH 7 incubated for 20 hrs in presence of 10% beef serum; format: functional; conditions: for MIC: ATCC 10231, 20 h, read-out: MIC100; procedure, shortened: as §1
[9] = tested on: Trichophyton mentagrophytes; experiment: Antifungal activity against Trichophyton mentagrophytes ATCC 9129 assessed as growth inhibition at pH 7 incubated for 5 days in absence of 10% beef serum; format: functional; conditions: for MIC: ATCC 9129, 120 h, read-out: MIC100; procedure, shortened: as §1
[10] = tested on: Trichophyton mentagrophytes; experiment: Antifungal activity against Trichophyton mentagrophytes ATCC 9129 assessed as growth inhibition at pH 7 incubated for 5 days in presence of 10% beef serum; format: functional; conditions: for MIC: ATCC 9129, 120 h, read-out: MIC100; procedure, shortened: as §1
Mucor mucedo [11] = experiment: Antifungal activity against Mucor mucedo ATCC 7941 assessed as growth inhibition at pH 5.6 incubated for 20 hrs in presence of 10% beef serum; format: functional; conditions: for MIC: ATCC 7941, 20 h, read-out: MIC100; procedure, shortened: as §1
Mucor mucedo [12] = experiment: Antifungal activity against Mucor mucedo ATCC 7941 assessed as growth inhibition at pH 7 incubated for 20 hrs in absence of 10% beef serum; format: functional; conditions: for MIC: ATCC 7941, 20 h, read-out: MIC100; procedure, shortened: as §1
Candida albicans [13] = experiment: Antifungal activity against Candida albicans ATCC 10231 assessed as growth inhibition at pH 5.6 incubated for 20 hrs in presence of 10% beef serum; format: functional; conditions: for MIC: ATCC 10231, 20 h, read-out: MIC100; procedure, shortened: as §1
Aspergillus niger [14] = experiment: Antifungal activity against Aspergillus niger ATCC 1004 assessed as growth inhibition at pH 5.6 incubated for 5 days in absence of 10% beef serum; format: functional; conditions: for MIC: ATCC 1004, 120 h, read-out: MIC100; procedure, shortened: as §1
[15] = tested on: Trichophyton mentagrophytes; experiment: Antifungal activity against Trichophyton mentagrophytes ATCC 9129 assessed as growth inhibition at pH 5.6 incubated for 5 days in presence of 10% beef serum; format: functional; conditions: for MIC: ATCC 9129, 120 h, read-out: MIC100; procedure, shortened: as §1
Mucor mucedo [16] = experiment: Antifungal activity against Mucor mucedo ATCC 7941 assessed as growth inhibition at pH 7 incubated for 20 hrs in presence of 10% beef serum; format: functional; conditions: for MIC: ATCC 7941, 20 h, read-out: MIC100; procedure, shortened: as §1
Mucor mucedo [17] = experiment: Antifungal activity against Mucor mucedo ATCC 7941 incubated for 20 hrs; format: functional, organism-based
[18] = tested on: Trichophyton mentagrophytes; experiment: Antifungal activity against Trichophyton mentagrophytes ATCC 9129 incubated for 5 days; format: functional, organism-based
Candida albicans [19] = experiment: Antifungal activity against Candida albicans ATCC 10231 incubated for 20 hrs; format: functional, organism-based
Aspergillus niger [20] = experiment: Antifungal activity against Aspergillus niger ATCC 1004 incubated for 5 days; format: functional, organism-based

With `COC(=O)/C=C/CI` as the compound, how does the MIC (Candida albicans [1]) read?
The MIC was 16 µg/mL (≈ 70.8 µM).

And the MIC (Candida albicans [2])?
The MIC was 20 µg/mL (≈ 88.5 µM).

And the MIC (Aspergillus niger [3])?
The MIC was 30 µg/mL (≈ 133 µM).

And the MIC (Aspergillus niger [4])?
The MIC was 40 µg/mL.

And the MIC (Aspergillus niger [5])?
Its MIC is 40 µg/mL.

And the MIC (Mucor mucedo [6])?
The MIC was 9 µg/mL (≈ 39.8 µM).

And the MIC [7]?
The MIC was less than 1 µg/mL.

What about the MIC (Candida albicans [8]) of the same compound?
The MIC was 18 µg/mL.

What about the MIC [9] of the same compound?
The MIC was 2 µg/mL (≈ 8.85 µM).

What about the MIC [10] of the same compound?
Its MIC is 4 µg/mL.

And the MIC (Mucor mucedo [11])?
Its MIC is 10 µg/mL.

And the MIC (Mucor mucedo [12])?
The MIC was 9 µg/mL (≈ 39.8 µM).

And the MIC (Candida albicans [13])?
Its MIC is 30 µg/mL.

And the MIC (Aspergillus niger [14])?
Its MIC is 30 µg/mL (≈ 133 µM).

And the MIC [15]?
Its MIC is 3 µg/mL.

And the MIC (Mucor mucedo [16])?
The MIC was 8 µg/mL.

For `COC(=O)/C=C/CF`, which MIC100 (Candida albicans [1]) is on record?
Its MIC100 is “inactive”.

What about the MIC100 (Candida albicans [2]) of the same compound?
Its MIC100 is “inactive”.

What about the MIC100 (Aspergillus niger [3]) of the same compound?
Its MIC100 is “inactive”.

What about the MIC100 (Aspergillus niger [4]) of the same compound?
Its MIC100 is “inactive”.

And the MIC100 (Aspergillus niger [5])?
The MIC100 was “inactive”.

What about the MIC100 (Mucor mucedo [6]) of the same compound?
The MIC100 was “inactive”.

And the MIC100 [7]?
The MIC100 was “inactive”.

And the MIC100 (Candida albicans [8])?
The MIC100 was “inactive”.

What about the MIC100 [9] of the same compound?
Its MIC100 is “inactive”.

What about the MIC100 [10] of the same compound?
Its MIC100 is “inactive”.

And the MIC100 (Mucor mucedo [11])?
The MIC100 was “inactive”.

And the MIC100 (Mucor mucedo [12])?
Its MIC100 is “inactive”.

And the MIC100 (Candida albicans [13])?
The MIC100 was “inactive”.

What about the MIC100 (Aspergillus niger [14]) of the same compound?
Its MIC100 is “inactive”.

What about the MIC100 [15] of the same compound?
Its MIC100 is “inactive”.

What about the MIC100 (Mucor mucedo [16]) of the same compound?
Its MIC100 is “inactive”.

With `C[C@@H]1[C@H](O)[C@@H](C)/C=C/C=C/C=C/C=C/C=C/C=C/C=C/[C@H](O[C@@H]2O[C@H](C)[C@@H](O)[C@H](N)[C@@H]2O)C[C@@H]2O[C@](O)(C[C@@H](O)C[C@@H](O)[C@H](O)CC[C@@H](O)C[C@@H](O)CC(=O)O[C@H]1C)C[C@H](O)[C@H]2C(=O)O` [AMPHOTERICIN B] as the compound, how does the MIC (Candida albicans [1]) read?
Its MIC is less than 1 µg/mL.

And the MIC (Candida albicans [2])?
The MIC was less than 1 µg/mL.

And the MIC (Aspergillus niger [3])?
The MIC was less than 1 µg/mL.

What about the MIC (Aspergillus niger [4]) of the same compound?
Its MIC is less than 1 µg/mL.

What about the MIC (Aspergillus niger [5]) of the same compound?
The MIC was less than 1 µg/mL.

What about the MIC (Mucor mucedo [6]) of the same compound?
Its MIC is less than 1 µg/mL.

And the MIC [7]?
Its MIC is less than 1 µg/mL.

What about the MIC (Candida albicans [8]) of the same compound?
The MIC was less than 1 µg/mL.

And the MIC [9]?
Its MIC is less than 1 µg/mL.

And the MIC [10]?
The MIC was less than 1 µg/mL.

And the MIC (Mucor mucedo [11])?
The MIC was less than 1 µg/mL.

And the MIC (Mucor mucedo [12])?
The MIC was less than 1 µg/mL.

What about the MIC (Candida albicans [13]) of the same compound?
Its MIC is less than 1 µg/mL.

What about the MIC (Aspergillus niger [14]) of the same compound?
Its MIC is less than 1 µg/mL.

And the MIC [15]?
The MIC was less than 1 µg/mL.

What about the MIC (Mucor mucedo [16]) of the same compound?
Its MIC is less than 1 µg/mL.

For `CCCOC(=O)/C=C/CBr`, which MIC (Candida albicans [1]) is on record?
Its MIC is 18 µg/mL (≈ 86.9 µM).

And the MIC (Candida albicans [2])?
Its MIC is 30 µg/mL (≈ 145 µM).

And the MIC (Aspergillus niger [3])?
The MIC was 60 µg/mL (≈ 290 µM).

And the MIC (Aspergillus niger [4])?
Its MIC is 80 µg/mL.

And the MIC (Aspergillus niger [5])?
Its MIC is 90 µg/mL.

What about the MIC (Mucor mucedo [6]) of the same compound?
Its MIC is 4 µg/mL (≈ 19.3 µM).

And the MIC [7]?
Its MIC is less than 1 µg/mL.

And the MIC (Candida albicans [8])?
Its MIC is 40 µg/mL.

And the MIC [9]?
Its MIC is 3 µg/mL (≈ 14.5 µM).

What about the MIC [10] of the same compound?
Its MIC is 7 µg/mL.

What about the MIC (Mucor mucedo [11]) of the same compound?
The MIC was 5 µg/mL.

What about the MIC (Mucor mucedo [12]) of the same compound?
Its MIC is 4 µg/mL (≈ 19.3 µM).

And the MIC (Candida albicans [13])?
The MIC was 30 µg/mL.

And the MIC (Aspergillus niger [14])?
The MIC was 80 µg/mL (≈ 386 µM).

And the MIC [15]?
Its MIC is 3 µg/mL.

What about the MIC (Mucor mucedo [16]) of the same compound?
Its MIC is 7 µg/mL.

With `C/C=C/C(=O)OCCCC` as the compound, how does the Activity (Mucor mucedo [17]) read?
Its Activity is “inactive”.

What about the Activity [18] of the same compound?
The Activity was “inactive”.

And the Activity (Candida albicans [19])?
Its Activity is “inactive”.

And the Activity (Aspergillus niger [20])?
Its Activity is “inactive”.

How did the MIC100 (Mucor mucedo [6]) turn out when `COC/C=C/C(=O)OC` was run?
Its MIC100 is “inactive”.

And the MIC100 [7]?
The MIC100 was “inactive”.
